Assay [1] relates to MCF7. As to the kind of experiment: Cell cycle arrest in human MCF7 cells assessed as accumulation at G0 phase at 10 uM after 24 hrs by FACS analysis. Type of assay: functional. Summed up: (§1)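 MCF-7 breast carcinoma cells were exposed to 10 µM test compound for 24 h, with DMSO as the vehicle control. Cell-cycle distribution was read by FACS as the percentage of cells in G0, G1, S and G2/M.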

The test system of assay [2] is MCF7. As to the kind of experiment: Cell cycle arrest in human MCF7 cells assessed as accumulation at G1 phase at 10 uM after 24 hrs by FACS analysis. Type of assay: functional. Summed up: as §1
The test system of assay [3] is MCF7. In words: Cell cycle arrest in human MCF7 cells assessed as accumulation at S phase at 10 uM after 24 hrs by FACS analysis. Type of assay: functional. Put shortly:
as §1

Assay [4] deals with MCF7. As to the kind of experiment: Cell cycle arrest in human MCF7 cells assessed as accumulation at G2/M phase at 10 uM after 24 hrs by FACS analysis. Type of assay: functional. Summed up:
as §1

Assay [5] relates to MCF7. In words: Cell cycle arrest in human MCF7 cells assessed as accumulation at G0 phase at 30 uM after 24 hrs by FACS analysis. The format is functional. Put shortly: (§2)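 MCF-7 cells were treated at 30 µM for 24 h alongside a DMSO control. Fractions in G0, G1, S and G2/M phases were measured by FACS, and values are means of three experiments.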
For assay [6], the system named is MCF7. As to the kind of experiment: Cell cycle arrest in human MCF7 cells assessed as accumulation at G1 phase at 30 uM after 24 hrs by FACS analysis. The format is functional. Put shortly:
as §2

Assay [7] relates to MCF7. In words: Cell cycle arrest in human MCF7 cells assessed as accumulation at S phase at 30 uM after 24 hrs by FACS analysis. The format is functional. Summed up: as §2
Assay [8] deals with MCF7. In words: Cell cycle arrest in human MCF7 cells assessed as accumulation at G2/M phase at 30 uM after 24 hrs by FACS analysis. Type of assay: functional. Summed up:
as §2

The test system of assay [9] is MCF7. In words: Induction of apoptosis in human MCF7 cells assessed as decrease in procaspase 7 level at 30 uM after 24 hrs by Western blot analysis. The format is functional, cell-based. Summed up: (§3)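 MCF-7 breast carcinoma cells were exposed to 30 µM compound for 24 h, with CA-4 as positive control. Cell lysates were then immunoblotted with antibodies to procaspase-7 and cleavage-specific PARP, using β-actin as loading control.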

Assay [10] deals with MCF7. In words: Induction of apoptosis in human MCF7 cells assessed as […] in PARP cleavage at 30 uM after 24 hrs by Western blot analysis. Type of assay: functional, cell-based. Summed up: as §3

Calls of active or inactive are those of the source. The calls are words filed in the database; no cut-off is given here.

As for `COc1ccc(/C=C\c2cc(OC)c(OC)c(OC)c2)cc1O` [COMBRETASTATIN A4], the Activity in the assay on MCF7 [1] turned out to be 9.45%; in the assay on MCF7 [2] it was 11.79%; with MCF7 [3] it was 9.96%; in the assay on MCF7 [4], 68.8%; with MCF7 [5] it was 11.64%; with MCF7 [6], 25.04%. Besides, the Activity with MCF7 [7] turned out to be 39.63%; in the assay on MCF7 [8], 23.69%. Besides, the result in the assay with MCF7 [9] and in the assay on MCF7 [10] was inactive.
On to `COc1cc(/C=C/C(=O)c2cccc(N)c2)cc(OC)c1OC`, for which the Activity in the assay with MCF7 [1] was 2.87%; in the assay on MCF7 [2], 56.17%; in the assay on MCF7 [3] it was 14.96%; in the assay with MCF7 [4] it was 23.57%; in the assay with MCF7 [5] it was 22.58%; in the assay with MCF7 [6], 52.31%. Moreover, the results for the Activity in the assay on MCF7 [7] and in the assay on MCF7 [8] were 9.31% and 15.8%, respectively. Moreover, the result in the assay on MCF7 [9] and in the assay on MCF7 [10] was inactive.

The values are drawn from ChEMBL document CHEMBL1208778, “Synthesis and anti-cancer activity of chalcone linked imidazolones” (2010).
